Assay outcomes: PubChem BioAssay, several laboratories
Mdm2 MdmX PPI = inhibitors of human Mdm2/MdmX interaction; inhibition, % at 8 µM; 330,000 tested, 3% active; SaOS-2 split-luciferase Mdm2/MdmX complementation, luminescence;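 active = inhibition of at least 50% at 8 µM in the primary screen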
Target sequence (O15151 whole entry, looked up): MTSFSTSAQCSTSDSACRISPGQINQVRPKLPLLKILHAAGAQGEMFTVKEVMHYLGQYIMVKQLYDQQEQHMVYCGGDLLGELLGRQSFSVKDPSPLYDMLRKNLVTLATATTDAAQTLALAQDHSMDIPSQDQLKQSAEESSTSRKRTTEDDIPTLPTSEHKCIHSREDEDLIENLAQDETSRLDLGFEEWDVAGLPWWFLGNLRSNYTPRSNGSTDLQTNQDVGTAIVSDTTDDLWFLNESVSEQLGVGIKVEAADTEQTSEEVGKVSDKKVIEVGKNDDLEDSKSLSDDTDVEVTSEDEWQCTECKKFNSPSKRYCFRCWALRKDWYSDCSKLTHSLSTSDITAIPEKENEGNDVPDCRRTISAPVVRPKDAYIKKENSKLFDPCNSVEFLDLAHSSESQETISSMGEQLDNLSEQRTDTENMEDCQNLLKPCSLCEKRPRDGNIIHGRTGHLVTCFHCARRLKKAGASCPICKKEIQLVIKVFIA
Target sequence (Q00987 whole entry, looked up): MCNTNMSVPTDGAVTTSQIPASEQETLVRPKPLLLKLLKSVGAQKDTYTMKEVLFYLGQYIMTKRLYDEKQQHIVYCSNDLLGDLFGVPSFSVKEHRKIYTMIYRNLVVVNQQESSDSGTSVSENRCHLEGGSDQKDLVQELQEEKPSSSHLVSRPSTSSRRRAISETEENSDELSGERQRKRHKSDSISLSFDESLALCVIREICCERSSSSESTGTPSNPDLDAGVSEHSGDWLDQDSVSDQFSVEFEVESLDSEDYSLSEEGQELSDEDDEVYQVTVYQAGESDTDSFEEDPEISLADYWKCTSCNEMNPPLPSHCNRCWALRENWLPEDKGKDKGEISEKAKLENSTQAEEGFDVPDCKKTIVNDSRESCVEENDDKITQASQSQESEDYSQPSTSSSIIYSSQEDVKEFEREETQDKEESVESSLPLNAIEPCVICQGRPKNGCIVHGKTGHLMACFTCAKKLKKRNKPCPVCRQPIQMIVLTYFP
aSyn UTR inh = 5' untranslated region of α-synuclein, MLPCN primary screen; alpha-synuclein 5'UTR reporter, inhibitor activity; inhibition, % (tested at 7.5 µM); 300,000 tested, 0.82% active; AID 1813; in the data active = inhibition above about 60%;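 note: H4 neuroglioblastoma cells stably carrying SNCA 5'UTR luciferase fusion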
VIM-2 inhibitor = blocks Pseudomonas aeruginosa VIM-2 metallo-beta-lactamase; purified VIM-2, nitrocefin hydrolysis, epi-absorbance fluorescence; inhibition, % at 5.6 µM; 290,000 tested, 0.89% active; AID 1527;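 active = inhibition above the mean of all tested compounds plus 3 SD, cutoff set per screening run, cut at about 7.5% in these data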;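 note: red hydrolysis product quenches plate fluorescence so inhibitors raise well fluorescence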
Jurkat NFkB inh = lowers PMA/ionomycin-induced NF-kB signal in Jurkat cells | PMA/ionomycin-induced NF-kB luciferase reporter, luminescence | inhibition, % at 4 µM | 330,000 tested, 0.53% active | AID 435003; in the data active = inhibition above about 50%
IMP-1 inhibitor = inhibitors of Pseudomonas aeruginosa IMP-1 metallo-beta-lactamase; inhibition, % at 5.6 µM; purified IMP-1, nitrocefin hydrolysis, epi-absorbance fluorescence; 290,000 tested, 0.45% active; AID 1556;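 active = inhibition above the mean plus 3 SD of all compounds in the same screening run, cut at about 4.5% in these data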
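Material – recombinant IMP-1 enzyme, purified · Amount – IMP-1 0.2 nM before substrate addition · Medium – HEPES buffer pH 7.1 with ZnSO4 and Brij 35 · Timing – 25 °C, 15 min preincubation, 25 min reaction · Measured by – plate fluorescence quenching by hydrolysis product, ex 480/em 530 nm · Read-out – percent enzyme inhibition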
697 NFkB inh = lowers PMA/ionomycin-induced NF-kB signal in 697 B cells. 697 B-cell NF-kB luciferase reporter, 16 h. inhibition, % at 4 µM. 330,000 tested, 0.33% active. AID 435022; in the data active = inhibition above about 35%
Hits are given with their value. Shown are actives, neighbours in structure and some others; about 4.7% of the full set was active somewhere.

For COc1ccccc1N1CCN(C2CCCN(S(=O)(=O)c3ccccc3)C2)CC1 (stereo unspecified) the results were Mdm2 MdmX PPI inactive, aSyn UTR inh inactive, VIM-2 inhibitor inactive, Jurkat NFkB inh inactive, IMP-1 inhibitor inactive and 697 NFkB inh inactive.
Cc1cc(C(=O)C(C)OC(=O)C2=NNC(=O)CC2)c(C)n1-c1ccc(OC(F)F)cc1 (stereo unspecified) was read as Mdm2 MdmX PPI inactive, aSyn UTR inh inactive, VIM-2 inhibitor inactive, Jurkat NFkB inh inactive, IMP-1 inhibitor 5.2 and 697 NFkB inh inactive.
For CCOc1ccccc1NC(=O)CCCNC(=O)Cn1cnc2sc(C)c(C)c2c1=O the results were Mdm2 MdmX PPI inactive, aSyn UTR inh inactive, VIM-2 inhibitor inactive, Jurkat NFkB inh inactive, IMP-1 inhibitor inactive and 697 NFkB inh inactive.
Screening S=c1nc(C2CC2)[nH]c2ccccc12 returned Mdm2 MdmX PPI inactive, aSyn UTR inh inactive, VIM-2 inhibitor 10.7, Jurkat NFkB inh inactive, IMP-1 inhibitor inactive and 697 NFkB inh inactive.
For Cc1ccc(C)c(NC(=O)CSc2nnc(-c3ccccc3C)o2)c1 the results were Mdm2 MdmX PPI inactive, aSyn UTR inh inactive, VIM-2 inhibitor inactive, Jurkat NFkB inh inactive, IMP-1 inhibitor inactive and 697 NFkB inh inactive.
For COc1ccc(C(=O)NCC(c2cccs2)N2CCOCC2)cc1OC (stereo unspecified) the results were Mdm2 MdmX PPI inactive, Jurkat NFkB inh inactive and 697 NFkB inh inactive.
`COc1ccc(CCCC(=O)N/N=C/c2cccc(OC)c2O)cc1C` gave Mdm2 MdmX PPI inactive, aSyn UTR inh 74, VIM-2 inhibitor inactive, Jurkat NFkB inh inactive, IMP-1 inhibitor inactive and 697 NFkB inh inactive.
Cn1nc(-c2ccc(C(=O)NCCO)cc2)c2ccccc2c1=O was read as Mdm2 MdmX PPI inactive, aSyn UTR inh inactive, VIM-2 inhibitor 10, Jurkat NFkB inh inactive, IMP-1 inhibitor inactive and 697 NFkB inh inactive.
COCCN(C(=O)CNC(=O)c1ccco1)C(C(=O)NC1CCCC1)c1ccc(F)cc1 (stereo unspecified) was read as Mdm2 MdmX PPI inactive, aSyn UTR inh inactive, VIM-2 inhibitor inactive, Jurkat NFkB inh inactive, IMP-1 inhibitor inactive and 697 NFkB inh inactive.
For CCc1nn(CC(=O)NCCN2CCOCC2)c(=O)c2cc3c(OC)cccc3n12 the results were Mdm2 MdmX PPI inactive, aSyn UTR inh inactive, VIM-2 inhibitor 8.8, Jurkat NFkB inh inactive, IMP-1 inhibitor inactive and 697 NFkB inh inactive.
For COc1ccc2oc(C(=O)NCc3cc(OC)c(OC)cc3OC)c(C)c2c1 the results were Mdm2 MdmX PPI inactive, aSyn UTR inh inactive, VIM-2 inhibitor inactive, Jurkat NFkB inh inactive, IMP-1 inhibitor inactive and 697 NFkB inh inactive.
Cc1nc(SC(C(N)=O)c2ccccc2)c(C#N)c(C)c1C (stereo unspecified) was read as Mdm2 MdmX PPI inactive, aSyn UTR inh inactive, VIM-2 inhibitor inactive, Jurkat NFkB inh inactive, IMP-1 inhibitor inactive and 697 NFkB inh inactive.
For COc1ccc(-c2nn(-c3ccccc3)cc2/C=C(/C#N)C(N)=O)cc1[N+](=O)[O-] the results were Mdm2 MdmX PPI inactive, aSyn UTR inh inactive, VIM-2 inhibitor inactive, Jurkat NFkB inh inactive, IMP-1 inhibitor inactive and 697 NFkB inh inactive.
O=c1c2ccccc2ncn1-c1cccc(Cl)c1 was read as Mdm2 MdmX PPI inactive, aSyn UTR inh inactive, VIM-2 inhibitor inactive, Jurkat NFkB inh inactive, IMP-1 inhibitor 36 and 697 NFkB inh inactive.
For Cc1nc([N+](=O)[O-])c(Sc2nc3ccccc3[nH]2)n1Cc1ccccc1 the results were Mdm2 MdmX PPI inactive, aSyn UTR inh inactive, VIM-2 inhibitor inactive, Jurkat NFkB inh inactive, IMP-1 inhibitor inactive and 697 NFkB inh inactive.
`COc1cccc(-c2nc(C(=O)NCCCN3CCOCC3)cc3c2[nH]c2ccccc23)c1` gave Mdm2 MdmX PPI inactive, aSyn UTR inh inactive, VIM-2 inhibitor 8.2, Jurkat NFkB inh inactive, IMP-1 inhibitor inactive and 697 NFkB inh inactive.
COc1ccc2[nH]c(-c3cccc(F)c3)cc(=O)c2c1 was read as Mdm2 MdmX PPI inactive, aSyn UTR inh 63, VIM-2 inhibitor inactive, Jurkat NFkB inh inactive, IMP-1 inhibitor inactive and 697 NFkB inh inactive.
`O=C(O)CCCNc1cc(N2CCN(C(=O)c3ccco3)CC2)c2noc3c2c1C(=O)c1ccccc1-3` gave Mdm2 MdmX PPI inactive, aSyn UTR inh inactive, VIM-2 inhibitor inactive, Jurkat NFkB inh inactive, IMP-1 inhibitor 8.2 and 697 NFkB inh inactive.
